In brackets after ≈: the same amount, converted by molar mass.
Columns and labels:
Staphylococcus aureus [1] = assay: Antibacterial activity against MLS-resistant Staphylococcus aureus PU 32 expressing inducible ermA gene assessed as reduction in microbial growth by CLSI based two-fold broth dilution method; assay type: functional
Streptococcus pneumoniae [2] = assay: Antibacterial activity against erythromycin-susceptible Streptococcus pneumoniae ATCC49619 assessed as reduction in microbial growth by CLSI based two-fold broth dilution method; assay type: functional
Streptococcus pneumoniae [3] = assay: Bactericidal activity against erythromycin-susceptible Streptococcus pneumoniae ATCC49619 pretreated followed by subculture in absence of compound measured after 24 hrs; assay type: functional
Procedure, shortened: (§1)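 Isolates were identified by 16S rDNA sequencing. MIC was determined by CLSI-recommended two-fold broth dilution. For MBC, samples from 1–8 fold MIC were transferred to culture medium and subcultured for 24 h without antibiotic.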

Haemophilus influenzae [4] = assay: Antibacterial activity against azithromycin-susceptible Haemophilus influenzae ATCC 49247 assessed as reduction in microbial growth by CLSI based two-fold broth dilution method; assay type: functional
Streptococcus pneumoniae [5] = assay: Antibacterial activity against Streptococcus pneumoniae 07P390 expressing constitutive ermB gene assessed as reduction in microbial growth by CLSI based two-fold broth dilution method; assay type: functional
Streptococcus pneumoniae [6] = assay: Antibacterial activity against penicillin-susceptible Streptococcus pneumoniae PU 09 expressing mef gene assessed as reduction in microbial growth by CLSI based two-fold broth dilution method; assay type: functional
Streptococcus pneumoniae [7] = assay: Bactericidal activity against penicillin-susceptible Streptococcus pneumoniae PU 09 expressing mef gene pretreated followed by subculture in absence of compound measured after 24 hrs; assay type: functional; procedure, shortened: as §1
Streptococcus pneumoniae [8] = assay: Selectivity ratio of MBC to MIC for penicillin-susceptible Streptococcus pneumoniae PU 09 expressing mef gene; assay type: functional; procedure, shortened: as §1
Streptococcus pneumoniae [9] = assay: Bactericidal activity against Streptococcus pneumoniae 07P390 expressing constitutive ermB gene pretreated followed by subculture in absence of compound measured after 24 hrs; assay type: functional; procedure, shortened: as §1
Streptococcus pneumoniae [10] = assay: Selectivity ratio of MBC to MIC for Streptococcus pneumoniae 07P390 expressing constitutive ermB gene; assay type: functional; procedure, shortened: as §1
Haemophilus influenzae [11] = assay: Bactericidal activity against azithromycin-susceptible Haemophilus influenzae ATCC 49247 pretreated followed by subculture in absence of compound measured after 24 hrs; assay type: functional; procedure, shortened: as §1
Haemophilus influenzae [12] = assay: Selectivity ratio of MBC to MIC for azithromycin-susceptible Haemophilus influenzae ATCC 49247; assay type: functional; procedure, shortened: as §1
Streptococcus pyogenes [13] = assay: Antibacterial activity against MLS-resistant Streptococcus pyogenes 01-968 expressing inducible ermB gene assessed as reduction in microbial growth by CLSI based two-fold broth dilution method; assay type: functional
Streptococcus pyogenes [14] = assay: Bactericidal activity against MLS-resistant Streptococcus pyogenes 01-968 expressing inducible ermB gene pretreated followed by subculture in absence of compound measured after 24 hrs; assay type: functional
Procedure, shortened: (§2)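 MBC assay. Following MIC determination by CLSI standard two-fold broth dilution, samples at 1–8 fold MIC were transferred to fresh culture medium. They were subcultured for 24 h without antibiotic. Isolates were identified by 16S rDNA sequencing. S. aureus ATCC 29213 was used as a control strain.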

Streptococcus pyogenes [15] = assay: Selectivity ratio of MBC to MIC for MLS-resistant Streptococcus pyogenes 01-968 expressing inducible ermB gene; assay type: functional
Procedure, shortened: (§3)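 MBC/MIC ratio. MIC was measured by CLSI standard two-fold broth dilution. MBC was measured by transferring samples at 1–8 fold MIC to culture medium and subculturing for 24 h without antibiotic. Isolates were identified by 16S rDNA sequencing.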

Staphylococcus aureus [16] = assay: Bactericidal activity against MLS/methicillin-resistant Staphylococcus aureus PU 32 expressing inducible ermA gene pretreated followed by subculture in absence of compound measured after 24 hrs; assay type: functional; procedure, shortened: as §2
Staphylococcus aureus [17] = assay: Selectivity ratio of MBC to MIC for MLS/methicillin-resistant Staphylococcus aureus PU 32 expressing inducible ermA gene; assay type: functional; procedure, shortened: as §3
Staphylococcus aureus [18] = assay: Antibacterial activity against MLS-resistant Staphylococcus aureus PU 20 expressing constitutive ermC gene assessed as reduction in microbial growth by CLSI based two-fold broth dilution method; assay type: functional
Staphylococcus aureus [19] = assay: Bactericidal activity against MLS-resistant Staphylococcus aureus PU 20 expressing constitutive ermC gene pretreated followed by subculture in absence of compound measured after 24 hrs; assay type: functional; procedure, shortened: as §2
Streptococcus pyogenes [20] = assay: Antibacterial activity against MLS-resistant Streptococcus pyogenes 12-206 expressing constitutive ermA gene assessed as reduction in microbial growth by CLSI based two-fold broth dilution method; assay type: functional
Streptococcus pyogenes [21] = assay: Bactericidal activity against MLS-resistant Streptococcus pyogenes 12-206 expressing constitutive ermA gene pretreated followed by subculture in absence of compound measured after 24 hrs; assay type: functional; procedure, shortened: as §2
Streptococcus pyogenes [22] = assay: Selectivity ratio of MBC to MIC for MLS-resistant Streptococcus pyogenes 12-206 expressing constitutive ermA gene; assay type: functional; procedure, shortened: as §3
Streptococcus pyogenes [23] = assay: Antibacterial activity against Streptococcus pyogenes 12-207 expressing mef gene assessed as reduction in microbial growth by CLSI based two-fold broth dilution method; assay type: functional
Streptococcus pyogenes [24] = assay: Bactericidal activity against Streptococcus pyogenes 12-207 expressing mef gene pretreated followed by subculture in absence of compound measured after 24 hrs; assay type: functional; procedure, shortened: as §1
Streptococcus pyogenes [25] = assay: Selectivity ratio of MBC to MIC for Streptococcus pyogenes 12-207 expressing mef gene; assay type: functional; procedure, shortened: as §1
Moraxella catarrhalis [26] = assay: Antibacterial activity against erythromycin-susceptible Moraxella catarrhalis 13L332 assessed as reduction in microbial growth by CLSI based two-fold broth dilution method; assay type: functional
Moraxella catarrhalis [27] = assay: Bactericidal activity against erythromycin-susceptible Moraxella catarrhalis 13L332 pretreated followed by subculture in absence of compound measured after 24 hrs; assay type: functional; procedure, shortened: as §1
Moraxella catarrhalis [28] = assay: Selectivity ratio of MBC to MIC for erythromycin-susceptible Moraxella catarrhalis 13L332; assay type: functional; procedure, shortened: as §1
[29] = AUCinfinity in Sprague-Dawley rat at 20 mg/kg, po after 0.25 to 24 hrs by LC-MS/MS analysis; assay type: ADME, organism-based; design: dose 20 mg/kg, time infinity, route oral; settings: in vivo
Procedure, shortened: (§4)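 Male SD rats were given a single 20 mg/Kg oral dose. Blood was sampled at 0.25, 0.5, 1, 2, 4, 6, 8 and 24 h and centrifuged at 2500 g for 5 min at 4 °C. Drug levels were quantified by LC-MS/MS. t1/2, Cmax, Tmax, CL, MRT and AUC were calculated from the concentration–time data.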

[30] = AUC (0 to t) in Sprague-Dawley rat at 20 mg/kg, po after 0.25 to 24 hrs by LC-MS/MS analysis; assay type: ADME, organism-based; design: time upper 24 hr, dose 20 mg/kg, time lower 0.25 hr, route oral; settings: in vivo; procedure, shortened: as §4
[31] = Half life in Sprague-Dawley rat at 20 mg/kg, po after 0.25 to 24 hrs by LC-MS/MS analysis; assay type: ADME, organism-based; settings: in vivo; procedure, shortened: as §4
[32] = MRT in Sprague-Dawley rat at 20 mg/kg, po after 0.25 to 24 hrs by LC-MS/MS analysis; assay type: ADME, organism-based; settings: in vivo; procedure, shortened: as §4
[33] = Tmax in Sprague-Dawley rat at 20 mg/kg, po after 0.25 to 24 hrs by LC-MS/MS analysis; assay type: ADME, organism-based; settings: in vivo; procedure, shortened: as §4
[34] = Cmax in Sprague-Dawley rat at 20 mg/kg, po after 0.25 to 24 hrs by LC-MS/MS analysis; assay type: ADME, organism-based; design: dose 20 mg/kg, route oral; settings: in vivo; procedure, shortened: as §4
Cytochrome P450 3A4 = Cytochrome P450 3A4 (Homo sapiens, UniProt P08684); assay: Inhibition of CYP3A4 in human liver microsomes assessed as reduction in metabolite formation using midazolam as substrate incubated for 10 mins in presence of NADPH by HPLC based mass spectrometric method; assay type: ADME
Sequence of Cytochrome P450 3A4 (P08684 whole entry): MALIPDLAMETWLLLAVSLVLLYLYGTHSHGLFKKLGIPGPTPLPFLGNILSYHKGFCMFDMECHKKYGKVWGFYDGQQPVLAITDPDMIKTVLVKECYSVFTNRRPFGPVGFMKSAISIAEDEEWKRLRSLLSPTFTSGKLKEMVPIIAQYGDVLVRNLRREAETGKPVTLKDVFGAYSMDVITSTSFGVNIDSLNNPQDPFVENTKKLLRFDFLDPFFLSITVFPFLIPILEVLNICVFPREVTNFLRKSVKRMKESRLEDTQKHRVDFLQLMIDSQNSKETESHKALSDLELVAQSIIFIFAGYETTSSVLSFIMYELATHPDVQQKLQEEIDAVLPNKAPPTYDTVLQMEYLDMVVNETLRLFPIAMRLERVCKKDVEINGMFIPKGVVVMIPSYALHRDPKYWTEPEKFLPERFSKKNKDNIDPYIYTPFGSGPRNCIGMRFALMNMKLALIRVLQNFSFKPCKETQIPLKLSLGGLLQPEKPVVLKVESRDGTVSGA
Procedure, shortened: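 Human liver microsome CYP3A4 with midazolam substrate in 0.1 M potassium phosphate buffer was prewarmed at 37 °C for 5 min. Compound and 25 mM NADPH solution (stock) were added, then incubated at 37 °C for 10 min. Ketoconazole served as the positive inhibitor. Metabolite was measured by UPLC–triple quadrupole MS as the metabolite/internal standard peak area ratio, and IC50 was derived by curve fitting.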

Rattus norvegicus [35] = assay: Ratio of test compound half life to telithromycin half life in Sprague-Dawley rat at 20 mg/kg, po after 0.25 to 24 hrs by LC-MS/MS analysis; assay type: ADME, organism-based; settings: in vivo
[36] = Ratio of test compound MRT to telithromycin MRT in Sprague-Dawley rat at 20 mg/kg, po after 0.25 to 24 hrs by LC-MS/MS analysis; assay type: ADME, organism-based; settings: in vivo
Rattus norvegicus [37] = assay: Ratio of test compound plasma clearance to telithromycin plasma clearance in Sprague-Dawley rat at 20 mg/kg, po after 0.25 to 24 hrs by LC-MS/MS analysis; assay type: ADME, organism-based; settings: in vivo
Rattus norvegicus [38] = assay: Ratio of test compound AUC to telithromycin AUC in Sprague-Dawley rat at 20 mg/kg, po after 0.25 to 24 hrs by LC-MS/MS analysis; assay type: ADME, organism-based; settings: in vivo
[39] = Systemic plasma clearance in Sprague-Dawley rat at 20 mg/kg, po after 0.25 to 24 hrs by LC-MS/MS analysis; assay type: ADME, organism-based; procedure, shortened: as §4

| SMILES | MIC (Staphylococcus aureus [1]) | MIC (Streptococcus pneumoniae [2]) | MBC (Streptococcus pneumoniae [3]) | MIC (Haemophilus influenzae [4]) | MIC (Streptococcus pneumoniae [5]) | MIC (Streptococcus pneumoniae [6]) | MBC (Streptococcus pneumoniae [7]) | Selectivity ratio (Streptococcus pneumoniae [8]) | MBC (Streptococcus pneumoniae [9]) | Selectivity ratio (Streptococcus pneumoniae [10]) | MBC (Haemophilus influenzae [11]) | Selectivity ratio (Haemophilus influenzae [12]) | MIC (Streptococcus pyogenes [13]) | MBC (Streptococcus pyogenes [14]) | Selectivity ratio (Streptococcus pyogenes [15]) | MBC (Staphylococcus aureus [16]) | Selectivity ratio (Staphylococcus aureus [17]) | MIC (Staphylococcus aureus [18]) | MIC (Streptococcus pyogenes [20]) | MBC (Streptococcus pyogenes [21]) | other results |
| --- | --- | --- | --- | --- | --- | --- | --- | --- | --- | --- | --- | --- | --- | --- | --- | --- | --- | --- | --- | --- | --- |
| CC[C@H]1OC(=O)[C@@](C)(F)C(=O)[C@H](C)[C@@H](O[C@@H]2O[C@H](C)C[C@H](N(C)C)[C@H]2O)[C@](C)(OC)C[C@@H](C)/C(=N\OC/C=C/c2ccc3c(c2)c(=O)c(C(N)=O)cn3CC)[C@H](C)[C@H]2OC(=O)O[C@@]21C | 0.5 µg/mL | ≤ 0.008 µg/mL | ≤ 0.008 µg/mL | 32 µg/mL | 0.062 µg/mL | 0.25 µg/mL | 0.25 µg/mL (≈ 0.277 µM) | 1 | > 0.5 µg/mL | >8 | 256 µg/mL (≈ 284 µM) | 8 | ≤ 0.002 µg/mL | > 0.016 µg/mL | >8 | > 4 µg/mL | >8 | 128 µg/mL | 0.5 µg/mL | > 4 µg/mL | MBC (Staphylococcus aureus [19]): > 256 µg/mL; Selectivity ratio (Streptococcus pyogenes [22]): >8; MIC (Streptococcus pyogenes [23]): 0.062 µg/mL; MBC (Streptococcus pyogenes [24]): 0.5 µg/mL (≈ 0.555 µM); Selectivity ratio (Streptococcus pyogenes [25]): 8; MIC (Moraxella catarrhalis [26]): 4 µg/mL; MBC (Moraxella catarrhalis [27]): > 32 µg/mL; Selectivity ratio (Moraxella catarrhalis [28]): >8; AUC [29]: 1538 ng·h/mL; AUC(0-t) [30]: 1460 ng·h/mL; half-life [31]: 3.03 h; MRT [32]: 7.42 h; Tmax [33]: 7 h; Cmax [34]: 124 ng/mL; IC50 (Cytochrome P450 3A4): 5.14 µM; Ratio (Rattus norvegicus [35]): 2.5 to 3.6; Ratio [36]: 2.3 to 2.6; Ratio (Rattus norvegicus [37]): 1.5; Ratio AUC (Rattus norvegicus [38]): 1.6 |
| CC[C@H]1OC(=O)[C@@](C)(F)C(=O)[C@H](C)[C@@H](O[C@@H]2O[C@H](C)C[C@H](N(C)C)[C@H]2O)[C@](C)(OC/C=C/c2ccc3c(c2)c(=O)c(C(N)=O)cn3C2CC2)C[C@@H](C)/C(=N\OC)[C@H](C)[C@H]2OC(=O)O[C@@]21C | 0.25 µg/mL | ≤ 0.008 µg/mL | ≤ 0.008 µg/mL | 16 µg/mL | ≤ 0.008 µg/mL | 0.5 µg/mL | 0.5 µg/mL (≈ 0.548 µM) | 1 | > 0.062 µg/mL | >8 | 32 µg/mL (≈ 35 µM) | 2 | ≤ 0.002 µg/mL | > 0.016 µg/mL | >8 | > 2 µg/mL | >8 | > 256 µg/mL | 0.016 µg/mL | > 0.125 µg/mL | Selectivity ratio (Streptococcus pyogenes [22]): >8; MIC (Streptococcus pyogenes [23]): 0.062 µg/mL; MBC (Streptococcus pyogenes [24]): 0.125 µg/mL (≈ 0.137 µM); Selectivity ratio (Streptococcus pyogenes [25]): 2; MIC (Moraxella catarrhalis [26]): 0.5 µg/mL; MBC (Moraxella catarrhalis [27]): 4 µg/mL (≈ 4.38 µM); Selectivity ratio (Moraxella catarrhalis [28]): 8; AUC(0-inf) ([29]; Sprague-Dawley): 4770 ng·h/mL; AUC(0-t) [30]: 4600 ng·h/mL; CL/F [39]: 80.8 mL/min/kg; half-life [31]: 4.34 h; MRT [32]: 8.32 h; Tmax [33]: 6.67 h; Cmax [34]: 369 ng/mL; IC50 (Cytochrome P450 3A4): 14.9 µM; Ratio (Rattus norvegicus [35]): 2.5 to 3.6; Ratio [36]: 2.3 to 2.6 |
